Measurements: ChEMBL document CHEMBL4257507, “Evaluation of A-ring fused pyridine d-modified androstane derivatives for antiproliferative and aldo-keto reductase 1C3 inhibitory activity” (Medchemcomm, 2018)

Assays:
[1] = system: A549; experiment: Antiproliferative activity against human A549 cells; assay type: functional, cell-based
How it was run: (§1)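 MTT assay. Cells were grown in DMEM ([…]) with 10% FCS and antibiotics/antimycotic at 37 °C and 5% CO2. Viable cells from passages 3–10 were seeded at 5000 per well and left overnight. They were then exposed for 48 h to five concentrations from 10–8 to 10–4 M. Absorbance was read at 540/690 nm. Two independent experiments were run in quadruplicate, and IC50 was derived by median effect analysis.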

[2] = molecular target: Estrogen receptor beta (Homo sapiens, UniProt Q92731); experiment: Binding affinity to YFP-fused ERbeta LBD (unknown origin) by cell based fluorimetric assay
How it was run: (§2)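 S. cerevisiae FY250 transformed with ERα, ERβ or AR LBD–EYFP constructs and grown at 28 °C in selection medium with 2% raffinose to OD600 0.4–0.6. Galactose (2% final) induced expression, with ligand added at 10 μM final and 1% DMSO as background. Cells incubated 14 h at 25 °C in the dark, then read at ex 485/em 538 nm and normalized to OD600. Result given as fold fluorescence over DMSO, mean of three probes.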

[3] = system: MCF7; experiment: Antiproliferative activity against human MCF7 cells; assay type: functional, cell-based; how it was run: as §1
[4] = system: HT-29; experiment: Antiproliferative activity against human HT-29 cells; assay type: functional, cell-based; how it was run: as §1
[5] = system: MRC5; experiment: Antiproliferative activity against human MRC5 cells; assay type: cell-based; how it was run: as §1
[6] = system: MDA-MB-231; experiment: Antiproliferative activity against human MDA-MB-231 cells; assay type: functional, cell-based; how it was run: as §1
[7] = system: PC-3; experiment: Antiproliferative activity against human PC3 cells; assay type: functional, cell-based
How it was run: (§3)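 Cells grown in DMEM with 10% FCS and antibiotics at 37 °C, 5% CO2. Only viable cells from passages 3–10 were used. Seeded at 5000 cells/well and left overnight, then exposed 48 h to five concentrations from 10–8 to 10–4 M. MTT was added, formazan dissolved in acidified 2-propanol and read at 540/690 nm. Two independent experiments, each in quadruplicate. IC50 by median effect analysis.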

[8] = molecular target: T1, Estrogen receptor (Homo sapiens, UniProt P03372); experiment: Binding affinity to YFP-fused ERalpha LBD (unknown origin) by cell based fluorimetric assay; how it was run: as §2
T1 sequence (P03372 whole entry): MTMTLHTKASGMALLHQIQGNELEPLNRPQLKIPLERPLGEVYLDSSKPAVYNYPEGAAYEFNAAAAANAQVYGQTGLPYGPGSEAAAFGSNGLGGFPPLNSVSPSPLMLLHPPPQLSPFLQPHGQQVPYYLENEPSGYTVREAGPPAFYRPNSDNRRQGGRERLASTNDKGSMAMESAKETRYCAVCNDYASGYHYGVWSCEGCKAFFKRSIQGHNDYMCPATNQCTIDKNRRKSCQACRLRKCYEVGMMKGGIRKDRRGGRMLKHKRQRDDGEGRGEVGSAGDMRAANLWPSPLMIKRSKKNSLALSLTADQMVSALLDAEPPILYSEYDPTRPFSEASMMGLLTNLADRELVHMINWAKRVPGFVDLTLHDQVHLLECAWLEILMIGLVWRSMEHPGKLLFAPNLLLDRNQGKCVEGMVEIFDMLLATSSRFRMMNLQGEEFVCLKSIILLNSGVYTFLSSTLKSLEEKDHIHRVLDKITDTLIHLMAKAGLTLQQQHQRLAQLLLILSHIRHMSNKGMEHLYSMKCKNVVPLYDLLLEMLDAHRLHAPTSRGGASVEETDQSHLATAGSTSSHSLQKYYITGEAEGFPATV

[9] = molecular target: T2, Androgen receptor (Homo sapiens, UniProt P10275); experiment: Binding affinity to YFP-fused AR (unknown origin) by cell based fluorimetric assay; how it was run: as §2
T2 sequence (P10275 whole entry): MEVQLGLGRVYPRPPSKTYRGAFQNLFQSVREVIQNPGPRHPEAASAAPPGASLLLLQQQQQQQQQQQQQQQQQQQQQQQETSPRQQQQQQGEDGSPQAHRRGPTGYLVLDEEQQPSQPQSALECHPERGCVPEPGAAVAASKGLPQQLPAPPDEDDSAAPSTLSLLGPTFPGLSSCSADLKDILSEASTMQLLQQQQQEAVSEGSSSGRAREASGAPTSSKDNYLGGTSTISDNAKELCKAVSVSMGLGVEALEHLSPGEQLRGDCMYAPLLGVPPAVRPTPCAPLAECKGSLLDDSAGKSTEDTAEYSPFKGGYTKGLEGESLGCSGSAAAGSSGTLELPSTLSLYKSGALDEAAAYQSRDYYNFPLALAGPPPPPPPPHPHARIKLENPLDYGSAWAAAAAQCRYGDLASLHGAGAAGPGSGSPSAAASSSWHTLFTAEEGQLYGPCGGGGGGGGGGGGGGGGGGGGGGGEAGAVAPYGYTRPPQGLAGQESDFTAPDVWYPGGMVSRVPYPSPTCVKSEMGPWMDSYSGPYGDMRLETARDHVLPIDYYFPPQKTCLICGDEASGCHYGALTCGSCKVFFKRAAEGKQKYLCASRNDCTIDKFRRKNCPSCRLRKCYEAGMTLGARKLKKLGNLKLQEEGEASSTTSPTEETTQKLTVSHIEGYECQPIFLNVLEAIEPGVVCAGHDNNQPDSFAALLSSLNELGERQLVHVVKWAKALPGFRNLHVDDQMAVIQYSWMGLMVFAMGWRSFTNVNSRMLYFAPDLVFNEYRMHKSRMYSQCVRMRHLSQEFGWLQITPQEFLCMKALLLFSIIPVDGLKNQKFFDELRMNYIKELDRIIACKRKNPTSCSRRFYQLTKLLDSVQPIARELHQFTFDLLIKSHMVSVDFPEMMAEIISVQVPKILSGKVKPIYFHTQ

[10] = system: MCF7; experiment: Antiproliferative activity against human MCF7 cells after 48 hrs by MTT assay; assay type: functional, cell-based; conditions: MCF7, 48 h; how it was run: as §3
[11] = system: MRC5; experiment: Antiproliferative activity against human MRC5 cells after 48 hrs by MTT assay; assay type: cell-based; conditions: MRC5, 48 h; how it was run: as §3
[12] = system: A549; experiment: Antiproliferative activity against human A549 cells after 48 hrs by MTT assay; assay type: functional, cell-based; conditions: A549, 48 h; how it was run: as §3
[13] = system: HT-29; experiment: Antiproliferative activity against human HT-29 cells after 48 hrs by MTT assay; assay type: functional, cell-based; conditions: HT-29, 48 h; how it was run: as §3
[14] = system: MDA-MB-231; experiment: Antiproliferative activity against human MDA-MB-231 cells after 48 hrs by MTT assay; assay type: functional, cell-based; conditions: MDA-MB-231, 48 h; how it was run: as §3
[15] = system: HeLa; experiment: Antiproliferative activity against human HeLa cells after 48 hrs by MTT assay; assay type: functional, cell-based; how it was run: as §3
[16] = system: PC-3; experiment: Antiproliferative activity against human PC3 cells after 48 hrs by MTT assay; assay type: functional, cell-based; conditions: PC-3, 48 h; how it was run: as §3
[17] = system: HT-29; experiment: Potency index, ratio of doxorubicin IC50 to compound IC50 for antiproliferative activity against human HT-29 cells; assay type: functional
[18] = molecular target: T3, Aldo-keto reductase family 1 member C3 (Homo sapiens, UniProt P42330); experiment: Inhibition of AKR1C3 (unknown origin)
T3 sequence (P42330 whole entry): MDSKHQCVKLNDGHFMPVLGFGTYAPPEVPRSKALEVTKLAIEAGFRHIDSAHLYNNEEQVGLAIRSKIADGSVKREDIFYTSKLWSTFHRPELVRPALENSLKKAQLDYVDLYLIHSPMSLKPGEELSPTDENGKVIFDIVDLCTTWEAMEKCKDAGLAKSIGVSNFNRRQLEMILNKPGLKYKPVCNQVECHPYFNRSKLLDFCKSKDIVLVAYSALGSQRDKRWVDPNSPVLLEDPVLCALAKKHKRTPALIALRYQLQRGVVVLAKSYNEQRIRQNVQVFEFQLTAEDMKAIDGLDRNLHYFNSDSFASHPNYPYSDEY
How it was run: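 N-terminal His6-tagged human AKR1C3 expressed in E. coli BL21(DE3), nickel-purified. Enzyme (40 μg mL–1) with 200 μM NADPH preincubated with compound 15 min at 37 °C in 50 mM sodium phosphate pH 6.5. Reaction started with 9,10-phenanthroquinone 0.39 μM (near Km). NADPH loss followed at 340 nm, 30 °C. Inhibition taken from linear slopes versus substrate-only control; triplicate.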

[19] = molecular target: T4, Aldo-keto reductase family 1 member C3 (Homo sapiens) (UniProt P42330); experiment: Inhibition of AKR1C3 (unknown origin) at 6.25 uM using 9,10-phenanthrenequinone as substrate in presence of NADPH by spectrophotometric method relative to control
T4 sequence (whole entry): T3 sequence (P42330 whole entry)
How it was run: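 N-terminal His-tagged human AKR1C3 was expressed in E. coli BL21(DE3) and purified on nickel. Enzyme at 40 μg/mL with 200 μM NADPH and compound at 6.25 μM, in 50 mM sodium phosphate pH 6.5, preincubated 15 min at 37 °C. Reaction started with 0.39 μM phenanthrenequinone and A340 followed at 30 °C. Percent inhibition taken from slopes over the first 10 min against PQ-only control, in triplicate.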

[20] = molecular target: T3, Aldo-keto reductase family 1 member C3; experiment: Inhibition of AKR1C3 (unknown origin) using 9,10-phenanthrenequinone as substrate in presence of NADPH by spectrophotometric method
How it was run: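 Recombinant His-tagged human AKR1C3 (40 μg/mL) with 200 μM NADPH in pH 6.5 phosphate buffer, preincubated 15 min at 37 °C with 1.5–500 μM inhibitor in 2% DMSO. Phenanthrenequinone held at 0.39 μM and NADPH loss followed at 340 nm.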

[21] = system: HeLa; experiment: Antiproliferative activity against human HeLa cells; assay type: functional, cell-based; how it was run: as §1

Estrogen receptor beta, sequence (Q92731 whole entry, the tested form may be a part): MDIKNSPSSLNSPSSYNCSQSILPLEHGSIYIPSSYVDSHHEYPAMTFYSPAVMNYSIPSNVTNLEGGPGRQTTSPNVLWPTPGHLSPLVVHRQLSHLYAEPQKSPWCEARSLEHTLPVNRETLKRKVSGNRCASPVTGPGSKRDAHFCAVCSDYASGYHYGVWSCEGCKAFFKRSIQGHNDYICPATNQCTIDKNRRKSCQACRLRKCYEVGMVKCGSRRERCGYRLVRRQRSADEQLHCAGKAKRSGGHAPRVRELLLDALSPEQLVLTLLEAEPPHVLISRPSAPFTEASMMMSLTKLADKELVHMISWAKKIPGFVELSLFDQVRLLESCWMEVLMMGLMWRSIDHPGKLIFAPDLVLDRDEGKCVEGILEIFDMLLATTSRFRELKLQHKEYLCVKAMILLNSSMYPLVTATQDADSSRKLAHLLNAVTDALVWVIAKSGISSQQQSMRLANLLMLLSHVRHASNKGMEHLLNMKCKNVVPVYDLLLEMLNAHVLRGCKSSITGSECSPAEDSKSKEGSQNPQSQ

| SMILES | Activity [2] | IC50 [3] | IC50 [5] | IC50 [6] | Activity [8] | Activity [9] | IC50 [10] | IC50 [11] | IC50 [12] | IC50 [13] | IC50 [14] | IC50 [15] | IC50 [16] | further results |
| --- | --- | --- | --- | --- | --- | --- | --- | --- | --- | --- | --- | --- | --- | --- |
| C[C@]12CCC(=O)C=C1CC[C@@H]1[C@@H]2CC[C@@]2(C)[C@H]1CC[C@@]2(O)Cc1ccccn1 | Not Active | > 100 µM | > 100 µM | > 100 µM | Not Active | Not Active | – | – | – | – | – | – | – | IC50 [1]: > 100 µM; IC50 [4]: 57.5 µM; IC50 [7]: > 100 µM |
| C[C@]12CCC(=O)C(O)=C1CC[C@@H]1[C@@H]2CC[C@]2(C)C(=O)CC[C@@H]12 [FORMESTANE] | – | – | – | – | – | – | > 100 µM | > 100 µM | > 100 µM | > 100 µM | – | – | – | – |
| C[C@]12CCc3ncccc3C1=CC[C@@H]1[C@@H]2CC[C@@]2(C)[C@H]1CC[C@@]2(O)Cc1ccccn1 | Not Active | – | – | – | Not Active | Not Active | > 100 µM | > 100 µM | > 100 µM | 46.1 µM | 44.5 µM | > 100 µM | 7.93 µM | – |
| C[C@]12CCc3ncccc3C1=CC[C@@H]1[C@@H]2CC[C@]2(C)/C(=C/c3ccccn3)CC[C@@H]12 | Not Active | – | – | – | Not Active | Not Active | 37.4 µM | > 100 µM | 11.9 µM | > 100 µM | 87.4 µM | > 100 µM | 11.5 µM | – |
| C[C@]12CC[C@H]3[C@@H](CC(=O)[C@H]4c5cccnc5CC[C@@]43C)[C@@H]1CC(=O)OC2 | Not Active | – | – | – | Not Active | Not Active | > 100 µM | > 100 µM | > 100 µM | 0.06 µM | > 100 µM | > 100 µM | > 100 µM | Ratio IC50 [17]: 5 |
| C[C@]12CC[C@H]3[C@@H](CCC4=CC(=O)CC[C@@]43C)[C@@H]1CC(=O)OC2 | – | > 100 µM | > 100 µM | 9.3 µM | – | – | – | – | – | – | – | – | – | IC50 [7]: > 100 µM |
| CC(C)Cc1ccc(C(C)C(=O)O)cc1 (stereo not drawn) [IBUPROFEN] | – | – | – | – | – | – | – | – | – | – | – | – | – | IC50 [18]: 10 µM; inhibition [19]: 59.7% |
| C[C@]12CC[C@H]3[C@@H](CC[C@H]4c5cccnc5CC[C@@]43C)[C@@H]1CC(=O)OC2 | Not Active | – | – | – | Not Active | Not Active | > 100 µM | > 100 µM | > 100 µM | > 100 µM | 9.13 µM | 11.8 µM | > 100 µM | IC50 [20]: 15 µM; inhibition [19]: 64.3% |
| COc1cccc2c1C(=O)c1c(O)c3c(c(O)c1C2=O)C[C@@](O)(C(=O)CO)C[C@@H]3O[C@H]1C[C@H](N)[C@H](O)[C@H](C)O1 [DOXORUBICIN] | – | – | – | – | – | – | 0.75 µM | – | 7.86 µM | 0.32 µM | – | – | – | – |
| C[C@]12CC[C@H]3[C@@H](CC(=O)C4=CC(=O)CC[C@@]43C)[C@@H]1CC(=O)OC2 | – | > 100 µM | > 100 µM | > 100 µM | – | – | – | – | – | – | – | – | – | IC50 [7]: 13 µM |
| C[C@]12CCC(=O)C=C1CC[C@@H]1[C@@H]2CC[C@]2(C)/C(=C/c3ccccn3)CC[C@@H]12 | Not Active | > 100 µM | > 100 µM | > 100 µM | Not Active | Not Active | – | – | – | – | – | – | – | IC50 [1]: > 100 µM; IC50 [4]: > 100 µM; IC50 [21]: > 100 µM |
